HSF-1 act – increases HSF-1 driven luciferase reporter signal; NIH3T3-HGL HSF-1 luciferase reporter, MG132, 8 h; 100% = twice DMSO control signal; activation, % at 9 µM; 1.7% of 300,000 active; AID 504408;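 active = mean replicate activation of at least 50% with a set share of replicates each reaching 50%; inconclusive = only one of those two conditions met; inactive = mean below 50% and too few replicates reaching it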;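 also: 0% = median of the neutral control wells and 100% = twice that signal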
HSF1 inh – HSF1 inhibition; NIH3T3-HGL HSE-luciferase, MG132-induced, luminescence 8 h; stronger effect = lower value; activity change, negative = inhibition, % at 7.5 µM (by protocol); 0.77% of 300,000 active;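 active = more than half of replicate wells show activity change below -50%, luminescence cut by over half; inconclusive = some wells, but at most half, below -50%; inactive = no replicate well below -50%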;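 also: luciferase reports HSF-1 transcriptional activity via heat shock element; 0% = median of DMSO wells and -100% = zero luminescence signal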
Lipid droplet – modulators of hepatic lipid droplet formation; AML12 mouse hepatocytes, oleate lipid droplets, BODIPY imaging; inhibition, % at 6.5 µM; 0.4% of 240,000 active; AID 1656;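 active = lipid droplet intensity inhibited by at least 50%, with more than 500 cells counted; inconclusive = wells with under 300 cells, treated as cytotoxic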
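Technique: fluorescence imaging, 20x objective, two fields per well / Assay system: AML12 hepatocytes (mouse) / Measure: % inhibition of lipid droplet signal / Doses: 6.5 µM single-point dosing / Incubation: overnight exposure / Reagent: 100 µM oleic acid challenge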
CHT inh – inhibits the human high affinity choline transporter; B-score at 10 µM; CHT-expressing cells, membrane potential dye, choline response; stronger effect = lower value; 0.86% of 310,000 active;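 active = B-score over 3 SD under the library average, and starting fluorescence ratio not unusually high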;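 also: choline stimulus applied at its EC90 after an EC20 pre-addition; B-score computed on integrated fluorescence ratio after choline addition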
PHOSPHO1 block – inhibitors of human PHOSPHO1 phosphatase; Q8TCT1; recombinant PHOSPHO1, absorbance phosphatase assay; inhibition, % at 13.3 µM; 1.1% of 290,000 active; in the data active = inhibition above about 60%
Target sequence (Q8TCT1 whole entry, looked up): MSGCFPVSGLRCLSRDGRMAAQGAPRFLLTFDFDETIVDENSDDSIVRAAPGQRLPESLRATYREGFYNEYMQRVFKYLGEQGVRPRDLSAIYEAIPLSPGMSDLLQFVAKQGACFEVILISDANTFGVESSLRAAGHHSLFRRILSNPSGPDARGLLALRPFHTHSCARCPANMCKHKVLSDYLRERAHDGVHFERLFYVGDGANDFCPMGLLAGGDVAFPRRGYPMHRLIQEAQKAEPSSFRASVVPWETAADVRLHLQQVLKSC
CHT allo act – allosteric activators of human choline transporter CHT; CHT-expressing cells, membrane potential dye, choline EC20; stronger effect = higher value; LV-AA mutant CHT in HEK293 cells; B-score at 10 µM; 0.49% of 310,000 active; Q9GZV3; AID 488977;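 active = initial fluorescence not abnormally high and integrated response B-score, plate-corrected, over 3 SD above library mean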
The depositor's hits bear a star; i = inactive; ? = inconclusive; nt = no result shown. This is a sample that favours compounds with a hit; in the whole collection about 4.9% have one here.

SMILES	HSF-1 act	HSF1 inh	Lipid droplet	CHT inh	PHOSPHO1 block	CHT allo act
O=C(NCc1ccccc1)C1CCCN1S(=O)(=O)c1ccc(F)cc1 (configuration not stated)	3.4	0.3	-10.7	i	24.3	i
O=C(CNC(=O)[C@@H]1Cc2ccccc2CN1)Nc1ccc2c(c1)OCCO2	-52.0	-51.8*	14.9	i	22.4	i
COc1ccc(C(=O)NC2CCN(C(=S)NCc3ccco3)CC2)cc1	55.9*	33.0	20.4	i	-2.2	i
COc1ccc(/C=C(/C(=O)c2cccs2)N2C=CC=CC2=C(C#N)C#N)cc1	176.9*	98.6	-4.2	nt	3.4	nt
O=S(=O)(Nc1ccccc1Cl)c1ccc(-c2ccccn2)s1	0.4	2.3	nt	i	nt	i
CCOC(=O)c1cn(CC)c2cc(N3CCCCC3)c(F)cc2c1=O	-8.9	-4.4	nt	i	nt	i
O=C1Nc2cc(C(=O)N3CCN(c4ccccc4F)CC3)ccc2NC1CSCc1ccccc1F (configuration not stated)	-2.2	8.4	32.6	i	8.9	i
Brc1cccc(-c2nnc(-c3ccccc3)o2)c1	nt	nt	23.3	i	-24.6	i
Cc1[nH]c2ccccc2c1C(=O)/C=C/c1ccccc1	70.3*	39.4	nt	i	-5.9	i
Cc1ccn2c(NC(=O)c3ccccc3)c(-c3cccs3)nc2c1	-2.3	0.1	nt	i	22.9	i
CCN(C(=O)c1cc2c(=O)n3cccc(C)c3nc2n1CCCOC)C1CCCCC1	-8.0	1.0	-8.9	i	49.0	i
CCOC(=O)N1c2ccccc2C=CC1OCC (configuration not stated)	-11.4	0.1	-13.4	i	3.5	i
Cc1ccc(S(=O)(=O)N2CCCCC2C(=O)N2CCN(C)CC2)cc1 (configuration not stated)	-8.1	-2.9	2.2	i	61.5*	i
COc1ccc(/C=N/NC(=O)c2sc(C)nc2C)cc1	26.4	-3.2	3.7	i	15.0	i
COc1ccc(NS(=O)(=O)c2ccc(-c3ccccn3)s2)cc1	-90.1	-87.1*	nt	i	nt	i
Cc1cccc(Nc2nc(-c3ccccn3)cs2)n1	29.2	16.2	-14.2	i	71.4*	i
O=C(CCN1C(=O)/C(=C/c2ccc(Cl)cc2)SC1=S)NCCCn1ccnc1	-3.0	2.2	-54.1	i	36.8	i
CC(=O)[C@]1(O)Cc2c(O)c3c(c(O)c2[C@@H](O[C@H]2C[C@H](N)[C@H](O)[C@H](C)O2)C1)C(=O)c1ccccc1C3=O	-79.3	-79.0*	nt	i	nt	i
COc1ccccc1C(=O)O/N=C(\N)c1ccccc1Cl	69.6*	23.9	-2.2	i	-4.4	i
O=C(C[C@@H]1NS(=O)(=O)OC2CCCCC21)c1ccccc1 (some centres not stated)	3.7	8.5	6.0	i	-1.7	i
Cc1ccc(C)c(NC(=O)CSc2nc3ccccc3nc2N2CCOCC2)c1	-5.7	-2.2	31.3	i	22.8	i
COc1ccc(C)cc1NC(=O)CN(C)S(=O)(=O)c1ccc2c(c1)c(=O)n(C)c(=O)n2C	-19.0	5.1	20.3	i	22.8	i
CC(C)Sc1nc2c(c(=O)[nH]c(=O)n2C)n1Cc1ccc(Cl)cc1	39.8	13.0	nt	i	83.5*	i
O=S(=O)(c1cccs1)N1CCC(Cc2ccccc2)CC1	-16.9	0.9	1.0	i	-17.2	i
Cc1ccc(C(=O)Cn2c(-c3ccccc3)noc2=O)cc1	15.1	-1.8	-12.9	i	61.5*	i
Cn1ccnc1C(=O)c1cc(SCC(=O)NC2CC2)nc2ccccc12	6.9	0.0	1.7	i	0.1	i
Cc1ccc([N+](=O)[O-])cc1NC1CC(O)C(CO)O1 (configuration not stated)	5.5	-3.6	2.7	i	-11.2	i
O=C(Nc1ccccc1C(F)(F)F)c1cc(-c2ccccc2O)on1	65.5*	23.1	-119.2	i	-0.9	i
CCOC(=O)c1ccc(Oc2nc(OC)nc(N(C)C)n2)cc1	11.0	-7.5	-19.3	i	11.6	i

Screening results (PubChem)
